Assay outcomes as filed in PubChem.
An excerpt weighted towards active compounds, which were near 3.7% of everything screened.
KCNQ1 block = human KCNQ1 channel inhibition. CHO-K1 KCNQ1, FluxOR thallium flux fluorescence; stronger effect = higher value. AID 2642. P51787. 310,000 compounds, 1.3% hits. B-score at 10 µM;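 active = compounds whose thallium flux B-score, printed positive for inhibition, exceeds three library SD while starting fluorescence stays within three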;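 note: channel opened by potassium depolarization with thallium stimulus after 20 min compound exposure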
Target sequence (P51787 whole entry, looked up): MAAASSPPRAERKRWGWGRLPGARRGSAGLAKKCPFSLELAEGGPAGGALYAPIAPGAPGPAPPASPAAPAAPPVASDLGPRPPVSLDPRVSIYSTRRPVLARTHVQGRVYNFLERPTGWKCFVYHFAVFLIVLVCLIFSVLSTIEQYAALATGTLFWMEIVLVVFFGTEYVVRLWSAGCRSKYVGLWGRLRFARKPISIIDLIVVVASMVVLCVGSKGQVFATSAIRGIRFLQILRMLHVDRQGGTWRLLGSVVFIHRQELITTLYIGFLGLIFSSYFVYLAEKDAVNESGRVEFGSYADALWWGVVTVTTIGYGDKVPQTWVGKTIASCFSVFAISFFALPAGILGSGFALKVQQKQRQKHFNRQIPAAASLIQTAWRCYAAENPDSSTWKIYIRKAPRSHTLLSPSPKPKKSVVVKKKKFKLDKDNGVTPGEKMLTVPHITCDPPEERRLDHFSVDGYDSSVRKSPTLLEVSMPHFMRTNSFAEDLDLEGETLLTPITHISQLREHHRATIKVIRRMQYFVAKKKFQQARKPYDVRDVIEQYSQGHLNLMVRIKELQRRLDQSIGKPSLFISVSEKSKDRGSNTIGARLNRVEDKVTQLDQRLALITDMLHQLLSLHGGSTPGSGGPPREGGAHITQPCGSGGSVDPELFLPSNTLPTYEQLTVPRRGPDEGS
hERG protect = compounds protecting human hERG from proarrhythmic drug block; Q12809; CHO-hERG, FluxOR thallium flux, dofetilide IC70 present; activation (rescue from dofetilide block), less the hit threshold, % at 10 µM; 310,000 compounds, 0.51% hits; AID 1511;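 active = activation above the mean of controls blocked by dofetilide plus 5 SD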;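 note: thallium influx through hERG after potassium depolarization seen as dye fluorescence rise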
Kir21 block = inhibitors of mouse Kir2.1 inward-rectifier potassium channel | P35561 | HEK293-Kir2.1, FluxOR thallium flux fluorescence; stronger effect = lower value | B-score at 10 µM | 310,000 compounds, 0.85% hits | AID 1672;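 active = fluorescence ratio B-score at or below minus 3 SD of library scores, with starting-brightness B-score within 2 SD, cut at about -4.2 in these data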;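 note: channel flux triggered by added potassium and thallium sulfate stimulus; B-score of peak minus minimum fluorescence over baseline after thallium stimulus; more negative B-score means stronger Kir2.1 block with less thallium influx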
KCNQ1 act = potentiators or activators of human KCNQ1 potassium channel. P51787. CHO-K1 KCNQ1, thallium flux FluxOR fluorescence; stronger effect = higher value. B-score at 10 µM. 310,000 compounds, 0.35% hits. AID 2648;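 active = fluorescence ratio B-score, a plate-corrected score, at least three library SD, with initial intensity B-score within 5 SD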
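Assay system: CHO-K1 cells stably expressing KCNQ1; Medium: assay buffer with matched DMSO; Also added: K+/Tl+ depolarizing stimulus; Dosing: single dose; Timing: dye 90 min, compound 20 min, room temperature; Measured by: kinetic FluxOR thallium fluorescence, 10-s 1-Hz baseline, 110-s post-stimulus read; Read-out: peak-minus-minimum fluorescence over initial fluorescence, negative-control normalized, B-scored.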
KCNK9 inh = blocks the human KCNK9 two-pore domain potassium channel; HEK293 KCNK9, FluxOR thallium flux fluorescence; stronger effect = lower value; B-score at 10 µM; 310,000 compounds, 1.2% hits;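 active = ratio B-score over 3 SD below the library mean, with starting fluorescence within 5 SD of its mean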;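 note: negative B-score means less thallium flux so channel inhibition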
KCNK3 inh = human KCNK3 channel inhibition, primary screen; CHO-KCNK3 thallium flux, FluxOR fluorescence; stronger effect = lower value; B-score at 10 µM; 340,000 compounds, 0.84% hits; AID 602410;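 active = B-score under library mean minus 4 SD, starting fluorescence ratio at most library mean plus 5 SD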;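 note: more negative B-score means stronger inhibition of thallium flux through KCNK3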
Numbers stand for hits; n = inactive; x = no result given.

SMILES	KCNQ1 block	hERG protect	Kir21 block	KCNQ1 act	KCNK9 inh	KCNK3 inh
Cc1onc(-c2ccccc2)c1CNS(=O)(=O)c1ccc(F)cc1F	n	n	n	n	n	n
CCCCNC(=O)c1cc2nc3c(c(C(F)(F)F)n2n1)CCc1ccccc1-3	n	n	n	n	n	n
CC(NCc1ccc(-c2ccccc2)cc1)C(O)c1ccccc1 (stereo unspecified)	n	n	-14	n	n	n
CN1CCN(c2ccc(NC(=O)c3ccc(Cl)cc3)cn2)CC1	n	7.8	n	n	n	n
CCc1ccc(S(=O)(=O)NCCc2cn3ccc(C)cc3n2)s1	n	n	-8.8	n	n	n
CCCc1nc2c(s1)CCc1onc(-c3ccc(Br)cc3)c1-2	n	n	n	n	n	n
COc1nnc(-c2ccc(C)cc2)c2ccccc12	n	n	n	n	n	n
Cc1cccc(NC(=S)N/C(=N/S(=O)(=O)c2ccccc2)c2ccccc2)c1	n	5.2	n	n	n	n
CCOc1ccc(N2C(=O)C3=C(C(c4ccc(Cl)cc4)=NCCN3)C2c2cccnc2)cc1 (stereo unspecified)	n	n	n	n	n	n
C=CCc1ccc(OCCCCOc2ccc(C(=O)O)cc2)c(OC)c1	n	n	n	n	n	n
Cc1ccc(-c2ccc(/C=C(\C#N)C(N)=S)n2C)cc1	6	n	n	n	n	n
COc1cc(C)ccc1OCCCOc1ccccc1Cl	n	n	n	n	n	n
O=C(CS(=O)(=O)c1cn(CC(=O)N2CCCC2)c2ccccc12)Nc1ccccc1F	n	n	n	n	n	n
CC12COC3(C(=O)Nc4ccccc4)CC1CCC32C (stereo unspecified)	n	n	n	n	n	n
CC(C)C(=O)NC(=S)N(Cc1ccccc1)Cc1ccccc1	n	n	n	n	n	n
CC(C)c1ccc(/C=C/C(=O)NC(=S)Nc2ccc(CN3CCOCC3)cc2)cc1	9	n	n	n	n	n
CC(C)CN(CC(C)C)S(=O)(=O)c1cc([N+](=O)[O-])ccc1N1CCCCCC1	7	n	n	n	n	n
CCOc1ccccc1CNS(=O)(=O)c1cc(-c2cc(C)no2)ccc1OC	n	n	n	n	n	n
C=CCn1c(Br)nc2c1c(=O)[nH]c(=O)n2C	n	5.5	n	n	n	n
NC(=O)Cn1c(=O)n(C2CCCCC2)c(=O)c2c3c(sc21)CCCCC3	n	n	n	n	n	n
N#C/C(=C\c1cccs1)C(=O)c1ccccc1Cl	n	n	-6.99	n	n	n
CN(NS(=O)(=O)c1ccccc1)c1nc2ccccc2nc1C(F)(F)F	n	n	n	n	n	n
CN(C)C(=O)c1ccc(Nc2ncnc3sc4c(c23)CCCCC4)cc1	n	n	n	n	n	n
C(C#CCCCCCCCCC[n+]1ccccc1)#CCCCCCCCCC[n+]1ccccc1	n	n	-14.7	n	n	n
COc1ccc(N2CCN(C(=O)CSc3ccc([N+](=O)[O-])cc3)CC2)cc1	8	n	n	n	n	n
SMILES	KCNQ1 block	hERG protect	Kir21 block	KCNQ1 act	KCNK9 inh	KCNK3 inh
CCCCN(C(=O)C1CCCC1)c1c(N)n(CC(C)C)c(=O)[nH]c1=O	x	x	x	x	x	n
CCn1c(=S)[nH]c2c(=O)n(C)c(=O)n(C)c21	x	x	x	x	x	n
c1ccc(-c2nnsc2-c2ncc[nH]2)cc1	n	4.7	n	n	n	n
Cc1ccc(-c2nc(N)s[n+]2-c2ccccc2)cc1	n	10	n	n	n	n
CCn1c(CSCc2ccc(F)cc2)nnc1SCC(=O)NCc1ccccc1	n	n	n	n	n	n
C=CCn1c(=N)n(CC(O)COc2ccccc2OC)c2ccccc21 (stereo unspecified)	n	n	n	n	n	n
CCCn1c(=N)n(CC(O)c2ccc(C)cc2)c2ccccc21 (stereo unspecified)	n	n	-6	n	n	n
O=C(N/N=C/c1ccccn1)c1ccco1	n	n	n	n	n	n
